Source: PubChem
Scp-1 inhibitor: inhibitors of human Scp-1 phosphatase | Recombinant Scp1, phosphopeptide, malachite green phosphate absorbance | inhibition, % at 20 µM | actives 0.88% (n = 340,000) | AID 493091;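 active means inhibition above about 50% at 20 µM, limit read from the data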;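 further: plate controls were DMSO wells with enzyme for no effect and wells lacking enzyme for full effect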
Target sequence (Q9GZU7 76-261 limits assumed): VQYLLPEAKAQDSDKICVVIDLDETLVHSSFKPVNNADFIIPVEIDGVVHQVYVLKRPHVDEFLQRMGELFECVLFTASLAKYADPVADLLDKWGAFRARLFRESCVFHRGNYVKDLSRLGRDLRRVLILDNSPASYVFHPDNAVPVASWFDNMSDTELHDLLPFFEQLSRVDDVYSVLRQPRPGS
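Test system: SCP-1 phosphatase catalytic domain, residues 76-261; measured by: colorimetric phosphate reagent with accelerator and stabiliser, absorbance at 630 nm; timing: enzyme reaction 45 min at room temperature, colour 5 min, stabilisation 30 min; also added: Phosphorylated 17-residue peptide substrate; compound dosing: one concentration, 20 µM, with 1.0% DMSO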
LMPTP block: LMPTP (human) inhibition; P24666; recombinant LMPTP-A, OMFP fluorogenic substrate, fluorescence intensity; inhibition, % at 20 µM; actives 0.22% (n = 360,000); AID 651560;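 active means compounds that cut the enzyme signal by at least half of the control window in the single-dose screen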;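 further: plate controls were DMSO wells with enzyme plus substrate for no effect and substrate without enzyme for full effect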
Target sequence (P24666 whole entry, looked up): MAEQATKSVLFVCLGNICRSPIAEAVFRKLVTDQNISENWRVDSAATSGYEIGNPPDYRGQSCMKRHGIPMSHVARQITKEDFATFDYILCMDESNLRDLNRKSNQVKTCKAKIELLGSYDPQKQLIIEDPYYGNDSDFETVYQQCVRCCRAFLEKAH
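test system = LMPTP-A | amount = 0.625 nM LMPTP-A final | reagent = fluorogenic phosphatase substrate OMFP at 400 µM final | incubation = 50 min at room temperature | benchmarks = no-enzyme low control, uninhibited high control | medium = Bis-Tris pH 6.0, DTT, detergent | signal = fluorescence intensity of OMFP turnover product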
STEP inh: STEP (human) phosphatase inhibition; inhibition, % at 20 µM; actives 0.25% (n = 360,000); AID 588621; P54829; recombinant STEP, OMFP fluorogenic substrate, fluorescence;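 active means inhibition at 20 µM, scaled per plate between control wells, above about 37%, limit read from the data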;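 further: 0% = DMSO with enzyme and substrate and 100% = substrate only without enzyme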
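material = STEP tyrosine phosphatase | reagent = fluorogenic phosphatase substrate OMFP at 25 µM final | doses = single compound dose of 20 µM, 1% DMSO final | schedule = 20 min reaction, room temperature, in the dark | measured by = fluorescence, 480/540 nm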
SUMO1 PPI mod: alters human SUMO1 binding to SIM partners. P63165. SUMO1 binding to a labelled peptide, TR-FRET, 1 h. inhibition, % at 20 µM. actives 0.33% (n = 360,000). AID 602429; in the data active means inhibition above about 37%
Target sequence (P63165 whole entry, looked up): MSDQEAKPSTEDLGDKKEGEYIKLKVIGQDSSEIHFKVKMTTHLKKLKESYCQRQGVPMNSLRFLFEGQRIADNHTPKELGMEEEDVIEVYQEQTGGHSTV
Pemphigus Ab inh: blocks pemphigus antibody binding to human desmoglein-3; P32926; binding (percent of control), % at 10 µM; actives 0.48% (n = 310,000); DSG3-coupled beads, scFv-anti-DSG3-GFP binding, flow cytometry; hits give low values;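 active means binding more than 3 SD below its plate's average and above zero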;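 further: hits lower antibody fragment binding to DSG3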
Active calls of the source: *; nt = no result shown. Only some compounds are listed: those with a hit (about 1.7% of all), similar ones and a draw of the others.

SMILES	Scp-1 inhibitor	LMPTP block	STEP inh	SUMO1 PPI mod	Pemphigus Ab inh
CN(Cc1ccccc1)C(=O)c1ccc(NC(=O)C2=CSCCO2)cc1	5	-1	-1	1	105
CC(=O)NC(CCS(C)(=O)=O)C(=O)Nc1nc(C)cs1 (stereo not given)	3	-2	-1	2	81*
Cc1c(C(=O)N(C)Cc2nc3ccccc3c(=O)[nH]2)oc2ccccc12	-15	-1	-1	2	94
COc1cccc(/C=N/NC(=O)c2cc3c(OC)cccc3[nH]2)c1OC	13	0	1	-2	101
Cn1c(N)c(C(=O)COC(=O)c2ccc3c(c2)C(=O)N(c2ccc(Cl)cc2)C3=O)c(=O)n(C)c1=O	-3	3	1	64*	102
O=[N+]([O-])c1ccc(-c2c(-c3ccccc3)ncc3ccc(F)cc23)cc1	28	5	0	-36	104
O=C(OCC(=O)N1CCN(C(=O)c2ccco2)CC1)c1cc(-c2ccco2)nc2ccccc12	87*	60*	79*	26	91
Nc1ccn([C@@H]2O[C@H](COS(=O)(=O)O)[C@@H](O)[C@H]2O)c(=O)n1	7	-1	1	1	97
Cc1ccc(N2NC(=O)/C(=C/c3ccc(-c4ccc(Cl)c(C(=O)O)c4)o3)C2=O)cc1C	22	2	8	-3	99
Fc1ccc2c(-c3cccc(C(F)(F)F)c3)c(-c3ccccc3)ncc2c1	6	5	0	5	105
COc1ccc(-c2cc(C(=O)Nc3cc(C)ccc3O)no2)cc1	-7	-5	0	-1	97
Cc1cn(-c2cc(NC(=O)c3ccc(C)c(NC(=O)c4cccc(-c5cn[nH]c(=O)c5)c4)c3)cc(C(F)(F)F)c2)cn1	5	-1	2	73*	97
Cc1cc(C)cc(NC(=O)c2ccc(CNc3c(N4CCOCC4)c(=O)c3=O)cc2)c1	-3	1	2	42*	100
C[C@]12CC[C@@H]3c4ccc(O)cc4CC[C@H]3[C@@H]1CC[C@@H]2O	-9	-2	-2	0	53*
N#CC1=C2SCN(Cc3ccccc3)CN2C(=O)CC1c1ccc2c(c1)OCO2 (stereo not given)	-7	11	3	9	97
CCCCN1C(=O)/C(=C/C=C2\Oc3ccccc3N2CC)SC1=S	-4	8	-42	-28	192
Cc1ccccc1-c1cnc(C(O)c2cc(Cl)cc(Cl)c2)[nH]1 (stereo not given)	nt	1	2	3	nt
CCOc1ccc(S(=O)(=O)Nc2cc(NS(=O)(=O)c3ccc(OCC)cc3)cc(C(=O)O)c2)cc1	55*	16	1	17	nt
O=C(CCCCCCC(=O)c1ccccc1)c1ccccc1	2	1	0	4	62*
O=C(CNC(=O)c1ccc(S(=O)(=O)N2CCCC2)cc1)N/N=C/c1ccc(F)cc1	-7	-1	1	-3	108
Cc1ccc(S(=O)(=O)N2CCOC2CNC(=O)C(=O)NCCN2CCOCC2)cc1 (stereo not given)	-4	-3	-1	0	100
Cc1csc(C(=O)O)c1NC(=O)c1cccc([N+](=O)[O-])c1	-9	1	1	-13	43*
COc1cc2c(cc1OC)/C(=C/C(=O)c1ccc(OC)c([N+](=O)[O-])c1)NCC2	-6	2	3	42*	90
O=C(C[n+]1cccc(C(=O)Nc2ccccc2)c1)c1ccc(Cl)cc1	nt	-2	nt	-12	nt
Nc1nc(N)nc(-c2ccccc2-c2nc(N)nc(N)n2)n1	2	1	-2	0	74*
SMILES	Scp-1 inhibitor	LMPTP block	STEP inh	SUMO1 PPI mod	Pemphigus Ab inh
CC(=O)Nc1ccc(S(=O)(=O)NCC(=O)NNC(=O)COc2c(C)cccc2C)cc1	-5	-2	2	-1	100
COc1ccc(CCN2CC(C(=O)Nc3cccc(C(C)=O)c3)CC2=O)cc1OC (stereo not given)	3	1	0	0	nt
Cn1cnnc1SCC(=O)Nc1ncc([N+](=O)[O-])s1	75*	22	7	4	95
COc1ccccc1NC(=O)Cn1nnc(-c2ccccc2NC(=O)c2cc3ccccc3oc2=O)n1	-1	1	3	-1	9.0*
N#C/C(=C/c1ccc(-c2cc([N+](=O)[O-])ccc2Cl)o1)C(N)=O	45	34	8	39*	75*
CC(=O)Nc1ccccc1S(=O)(=O)CC1CC1(Cl)Cl (stereo not given)	-4	-1	1	3	105
O=Cc1cccn1-c1c(C(=O)O)cnn1-c1ccccc1	6	-1	-1	42*	103
COc1ccc(C(C)=O)cc1COc1ccc(Cl)cc1Cl	-4	3	-1	1	83*
O=C(CNC(=O)/C=C/c1ccco1)N=Nc1c(O)[nH]c2ccccc12	93*	72*	98*	105*	45*
O=C(/C=C/C(=O)NCc1cccs1)NCc1cccs1	0	-1	-3	5	72*
N=C1/C(=C/c2coc3ccccc3c2=O)C(=O)N=C2SC(c3ccco3)=NN12	54*	35	-31	-5	110
CC(=O)c1c(C)[nH]c(C(=O)OCC(=O)Nc2ccc3[nH]c(=O)[nH]c3c2)c1C	-7	0	0	61*	105
CCN(CC)CCOC(=O)c1ccc(N/C=C(/C#N)c2nc(-c3ccc4c(c3)OCO4)cs2)cc1	8	22	86*	65*	103
CCNc1nc(SCCOc2ccc(Cl)cc2Cl)nc(N(C)C)n1	7	3	1	4	99
c1ccc(-c2nc(NCc3cccnc3)c3ccccc3n2)cc1	-4	58*	1	6	103
Cn1c(SCC(=O)Nc2cccnc2)nnc1-c1ccccc1F	-1	-1	-1	-2	102
COc1ccc(C(O)c2ncc(-c3ccccc3C)[nH]2)cc1 (stereo not given)	nt	0	1	-4	nt
Cc1ccc2oc(Nc3nc(-c4ccccc4)cc(=O)[nH]3)nc2c1	96*	nt	nt	nt	nt
CC(C)NS(=O)(=O)c1ccc(CCC(=O)N2CCc3ccccc3C2)cc1	-3	0	-2	-1	93
Cc1ccc(C(=O)N/N=C\c2ccc(-c3ccc(Cl)cc3)o2)cn1	-16	1	7	-20	92*
CC(=O)c1cccc(NC(=O)Cn2cnc(S(=O)(=O)N3CCC(C)CC3)c2)c1	-5	1	-1	-7	82*
COc1ccc(NC(C)=[N+](C)CCNS(=O)(=O)c2ccc(Cl)cc2)cc1Cl	1	-1	-2	4	103
Cc1ccc(N=Nc2c(N)n(-c3ccccc3)[nH]c2=O)cc1	-13	2	-3	-24	-0.7*
CCCN1CCN(CC(=O)Nc2nncs2)CC1	-2	-2	-1	-2	111
C[C@H](CO)N1C[C@H](C)[C@@H](CN(C)S(=O)(=O)c2ccccc2)Oc2ccc(NS(=O)(=O)c3ccccc3)cc2C1=O	24	-1	-2	0	91
O=C(CSc1nc2ccccc2n1CCc1ccccc1)c1ccc(O)c(O)c1	69*	79*	83*	73*	72*
COc1ccc(-n2c(SCC(=O)c3ccc[nH]3)nnc2-c2ccccc2)cc1	2	0	-2	-4	-30
